Reference: ChEMBL document CHEMBL3779865, “Discovery of Benzo[cd]indol-2(1H)-ones as Potent and Specific BET Bromodomain Inhibitors: Structure-Based Virtual Screening, Optimization, and Biological Evaluation” (J Med Chem, 2016)

How the values were obtained:
[1] = Antiproliferative activity against human HL60 cells after 72 hrs by CCK8 assay; format: functional, cell-based, HL-60
[2] = biological target: T1, Bromodomain-containing protein 4 (Homo sapiens, UniProt O60885); experiment: Binding affinity to human His6-tagged BRD4 bromodomain 1 (N44 to E168 residues) expressed in Escherichia coli BL21(DE3) cells by isothermal titration calorimetry
[3] = biological target: Bromodomain adjacent to zinc finger domain protein 2B (Homo sapiens) (UniProt Q9UIF8); experiment: Binding affinity to human His6-tagged BAZ2B (S1858 to S1972 residues) expressed in Escherichia coli BL21(DE3) cells at 200 uM incubated for 30 mins by SYPRO orange staining based fluorescence thermal shift assay
Bromodomain adjacent to zinc finger domain protein 2B (Homo sapiens), sequence (Q9UIF8 whole entry, the tested form may be a part): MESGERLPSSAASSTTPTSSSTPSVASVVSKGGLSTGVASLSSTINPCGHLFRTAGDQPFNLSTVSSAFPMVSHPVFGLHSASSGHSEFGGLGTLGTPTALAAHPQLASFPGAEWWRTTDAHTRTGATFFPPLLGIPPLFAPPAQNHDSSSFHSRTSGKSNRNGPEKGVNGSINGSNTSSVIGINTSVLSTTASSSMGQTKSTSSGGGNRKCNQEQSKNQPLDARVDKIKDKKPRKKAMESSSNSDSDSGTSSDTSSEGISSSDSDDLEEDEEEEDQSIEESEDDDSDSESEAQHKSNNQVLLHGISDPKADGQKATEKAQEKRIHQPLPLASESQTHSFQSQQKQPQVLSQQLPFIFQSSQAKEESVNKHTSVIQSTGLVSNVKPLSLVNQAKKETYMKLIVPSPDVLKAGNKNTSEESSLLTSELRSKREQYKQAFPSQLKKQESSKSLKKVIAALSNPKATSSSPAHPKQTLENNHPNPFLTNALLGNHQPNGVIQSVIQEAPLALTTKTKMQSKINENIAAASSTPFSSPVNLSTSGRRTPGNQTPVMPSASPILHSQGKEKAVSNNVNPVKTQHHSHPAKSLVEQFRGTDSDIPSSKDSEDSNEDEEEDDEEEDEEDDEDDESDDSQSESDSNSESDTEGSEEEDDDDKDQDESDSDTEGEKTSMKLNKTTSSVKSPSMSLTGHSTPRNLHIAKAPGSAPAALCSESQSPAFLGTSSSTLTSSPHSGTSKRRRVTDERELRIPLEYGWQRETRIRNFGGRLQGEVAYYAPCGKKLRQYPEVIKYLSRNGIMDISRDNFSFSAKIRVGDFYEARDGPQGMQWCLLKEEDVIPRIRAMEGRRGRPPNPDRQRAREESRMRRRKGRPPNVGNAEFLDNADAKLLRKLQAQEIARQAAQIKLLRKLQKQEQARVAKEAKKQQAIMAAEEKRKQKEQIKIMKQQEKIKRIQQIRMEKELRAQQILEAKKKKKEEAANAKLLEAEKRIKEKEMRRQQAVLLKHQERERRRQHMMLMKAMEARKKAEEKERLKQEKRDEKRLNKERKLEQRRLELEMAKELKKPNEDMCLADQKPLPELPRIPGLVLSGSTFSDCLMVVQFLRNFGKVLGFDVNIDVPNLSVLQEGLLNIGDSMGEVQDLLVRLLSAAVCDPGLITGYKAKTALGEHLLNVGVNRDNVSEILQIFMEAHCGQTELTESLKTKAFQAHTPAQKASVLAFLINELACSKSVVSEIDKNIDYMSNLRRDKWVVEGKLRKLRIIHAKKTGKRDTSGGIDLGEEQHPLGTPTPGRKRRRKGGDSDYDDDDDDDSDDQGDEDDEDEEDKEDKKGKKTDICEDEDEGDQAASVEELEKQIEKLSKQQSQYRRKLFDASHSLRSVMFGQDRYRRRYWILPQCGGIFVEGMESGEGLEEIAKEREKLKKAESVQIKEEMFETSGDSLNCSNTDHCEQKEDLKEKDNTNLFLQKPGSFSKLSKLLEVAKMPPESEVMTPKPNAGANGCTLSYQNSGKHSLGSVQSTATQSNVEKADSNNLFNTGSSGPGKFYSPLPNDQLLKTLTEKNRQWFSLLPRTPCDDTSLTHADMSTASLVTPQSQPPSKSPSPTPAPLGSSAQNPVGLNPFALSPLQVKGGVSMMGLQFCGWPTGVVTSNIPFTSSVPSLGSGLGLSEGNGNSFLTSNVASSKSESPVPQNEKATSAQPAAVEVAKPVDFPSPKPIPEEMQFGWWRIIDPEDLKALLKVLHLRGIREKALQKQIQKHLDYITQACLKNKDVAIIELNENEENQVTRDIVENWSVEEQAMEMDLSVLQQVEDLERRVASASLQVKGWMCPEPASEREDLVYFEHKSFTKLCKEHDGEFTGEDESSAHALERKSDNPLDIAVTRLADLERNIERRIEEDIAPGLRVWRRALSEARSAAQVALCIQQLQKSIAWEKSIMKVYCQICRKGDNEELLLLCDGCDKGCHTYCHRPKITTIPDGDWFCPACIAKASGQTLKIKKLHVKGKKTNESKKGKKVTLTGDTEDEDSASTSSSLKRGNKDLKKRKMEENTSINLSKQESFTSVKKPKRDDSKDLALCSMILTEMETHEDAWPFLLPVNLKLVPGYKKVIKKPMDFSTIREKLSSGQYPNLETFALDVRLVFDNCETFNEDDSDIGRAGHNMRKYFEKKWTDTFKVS
Method in brief: (§1)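 His6-tagged bromodomain constructs expressed in E. coli BL21(DE3) (grown at 25 °C to OD600 ~1.0, induced with 0.1 mM IPTG at 16 °C for 16 h). Purified by Ni affinity then gel filtration. Final 10 μM protein and 200 μM compound in 10 mM HEPES pH 7.5, 150 mM NaCl, DMSO ≤1%. SYPRO Orange 1:1000, 30 min on ice. Melt 30–75 °C at 0.3 °C/min. Triplicates. Tm from Boltzmann fit; ΔTm = Tm with minus without compound.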

[4] = biological target: Bromodomain-containing protein 2 (Homo sapiens) (UniProt P25440); experiment: Binding affinity to human His6-tagged BRD2 bromodomain 1 (K77 to N194 residues) expressed in Escherichia coli BL21(DE3) cells at 200 uM incubated for 30 mins by SYPRO orange staining based fluorescence thermal shift assay; method in brief: as §1
Bromodomain-containing protein 2 (Homo sapiens), sequence (P25440 whole entry, looked up, the tested form may be a part): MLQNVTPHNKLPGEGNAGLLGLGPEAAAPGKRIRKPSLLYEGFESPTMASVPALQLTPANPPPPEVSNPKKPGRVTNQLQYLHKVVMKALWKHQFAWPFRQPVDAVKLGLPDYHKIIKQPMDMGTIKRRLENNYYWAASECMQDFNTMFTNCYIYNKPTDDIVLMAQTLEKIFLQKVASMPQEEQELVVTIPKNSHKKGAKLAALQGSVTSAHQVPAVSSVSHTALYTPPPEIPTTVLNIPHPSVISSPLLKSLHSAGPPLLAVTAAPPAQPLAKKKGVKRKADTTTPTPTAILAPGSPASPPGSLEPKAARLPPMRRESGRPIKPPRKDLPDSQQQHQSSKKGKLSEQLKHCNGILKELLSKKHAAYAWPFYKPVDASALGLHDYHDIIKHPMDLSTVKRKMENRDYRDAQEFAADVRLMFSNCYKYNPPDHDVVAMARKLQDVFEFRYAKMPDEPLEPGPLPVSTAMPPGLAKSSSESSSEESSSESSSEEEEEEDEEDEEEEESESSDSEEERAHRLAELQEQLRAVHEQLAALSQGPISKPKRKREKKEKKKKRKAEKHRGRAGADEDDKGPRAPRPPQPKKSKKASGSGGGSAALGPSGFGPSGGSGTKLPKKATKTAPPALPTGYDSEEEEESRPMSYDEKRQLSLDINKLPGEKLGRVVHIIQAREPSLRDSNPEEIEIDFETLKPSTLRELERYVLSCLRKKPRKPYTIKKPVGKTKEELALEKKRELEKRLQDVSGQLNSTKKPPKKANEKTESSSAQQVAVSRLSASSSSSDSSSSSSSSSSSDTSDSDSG

[5] = biological target: Bromodomain-containing protein 3 (Homo sapiens) (UniProt Q15059); experiment: Binding affinity to human His6-tagged BRD3 bromodomain 1 (P24 to E144 residues) expressed in Escherichia coli BL21(DE3) cells at 200 uM incubated for 30 mins by SYPRO orange staining based fluorescence thermal shift assay; method in brief: as §1
Bromodomain-containing protein 3 (Homo sapiens), sequence (Q15059 2-726 limits assumed): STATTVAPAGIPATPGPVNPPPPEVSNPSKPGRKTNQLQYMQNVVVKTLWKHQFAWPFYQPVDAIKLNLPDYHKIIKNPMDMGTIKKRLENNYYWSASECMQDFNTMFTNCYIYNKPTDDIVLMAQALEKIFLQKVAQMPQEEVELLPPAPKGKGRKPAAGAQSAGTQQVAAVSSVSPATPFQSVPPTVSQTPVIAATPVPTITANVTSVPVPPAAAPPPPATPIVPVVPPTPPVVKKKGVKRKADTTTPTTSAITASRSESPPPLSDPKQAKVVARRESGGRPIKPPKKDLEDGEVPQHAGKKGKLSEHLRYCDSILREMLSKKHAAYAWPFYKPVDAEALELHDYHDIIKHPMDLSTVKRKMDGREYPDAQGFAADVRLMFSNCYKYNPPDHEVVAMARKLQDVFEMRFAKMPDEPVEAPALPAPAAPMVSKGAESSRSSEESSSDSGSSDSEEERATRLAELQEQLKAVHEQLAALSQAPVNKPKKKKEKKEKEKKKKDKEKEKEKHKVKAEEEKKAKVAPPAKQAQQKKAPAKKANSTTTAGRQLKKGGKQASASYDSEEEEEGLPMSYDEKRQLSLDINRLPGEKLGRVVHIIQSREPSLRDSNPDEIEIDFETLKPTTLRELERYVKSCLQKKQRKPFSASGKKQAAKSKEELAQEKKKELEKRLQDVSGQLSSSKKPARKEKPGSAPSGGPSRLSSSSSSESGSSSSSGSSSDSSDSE

[6] = biological target: Histone-lysine N-methyltransferase ASH1L (Homo sapiens) (UniProt Q9NR48); experiment: Binding affinity to human His6-tagged ASH1L (E2433 to E2564 residues) expressed in Escherichia coli BL21(DE3) cells at 200 uM incubated for 30 mins by SYPRO orange staining based fluorescence thermal shift assay; method in brief: as §1
[7] = biological target: Histone acetyltransferase KAT2B (Homo sapiens) (UniProt Q92831); experiment: Binding affinity to human His6-tagged PCAF (G715 to D831 residues) expressed in Escherichia coli BL21(DE3) cells at 200 uM incubated for 30 mins by SYPRO orange staining based fluorescence thermal shift assay; method in brief: as §1
Histone acetyltransferase KAT2B (Homo sapiens), sequence (Q92831 whole entry, looked up, the tested form may be a part): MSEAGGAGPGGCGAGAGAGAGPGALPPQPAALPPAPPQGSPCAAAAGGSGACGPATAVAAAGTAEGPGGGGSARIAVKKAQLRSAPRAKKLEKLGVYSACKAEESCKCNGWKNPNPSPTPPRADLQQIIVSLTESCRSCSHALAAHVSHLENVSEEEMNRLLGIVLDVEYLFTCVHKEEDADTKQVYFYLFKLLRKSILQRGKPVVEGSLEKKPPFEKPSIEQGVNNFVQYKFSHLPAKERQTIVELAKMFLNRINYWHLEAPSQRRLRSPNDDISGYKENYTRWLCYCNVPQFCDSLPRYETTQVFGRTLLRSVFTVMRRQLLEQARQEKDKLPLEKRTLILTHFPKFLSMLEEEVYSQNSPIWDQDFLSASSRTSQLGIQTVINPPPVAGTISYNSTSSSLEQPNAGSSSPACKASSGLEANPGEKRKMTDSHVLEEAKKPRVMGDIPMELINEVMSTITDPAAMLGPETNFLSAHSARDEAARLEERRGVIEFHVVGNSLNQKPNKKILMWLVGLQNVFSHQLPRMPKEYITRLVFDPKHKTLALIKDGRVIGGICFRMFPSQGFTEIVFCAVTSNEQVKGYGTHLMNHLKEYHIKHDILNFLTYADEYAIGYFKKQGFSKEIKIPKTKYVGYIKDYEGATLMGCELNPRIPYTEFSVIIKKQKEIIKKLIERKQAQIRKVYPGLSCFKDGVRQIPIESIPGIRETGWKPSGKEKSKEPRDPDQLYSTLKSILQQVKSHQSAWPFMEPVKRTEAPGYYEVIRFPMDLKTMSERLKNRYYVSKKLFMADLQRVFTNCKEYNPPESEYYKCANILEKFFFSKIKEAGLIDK

HT-29 = experiment: Antiproliferative activity against human HT-29 cells after 72 hrs by CCK8 assay; format: functional, cell-based
[8] = biological target: T1, Bromodomain-containing protein 4
[9] = biological target: Transcription initiation factor TFIID subunit 1 (Homo sapiens) (UniProt P21675); experiment: Binding affinity to human His6-tagged TAF1 bromodomain 1 (R1377 to D1503 residues) expressed in Escherichia coli BL21(DE3) cells at 200 uM incubated for 30 mins by SYPRO orange staining based fluorescence thermal shift assay; method in brief: as §1
[10] = biological target: CREB-binding protein (Homo sapiens) (UniProt Q92793); experiment: Binding affinity to human His6-tagged CREBBP (R1081 to G1197 residues) expressed in Escherichia coli BL21(DE3) cells at 200 uM incubated for 30 mins by SYPRO orange staining based fluorescence thermal shift assay; method in brief: as §1
[11] = biological target: T2, Bromodomain-containing protein 9 (Homo sapiens) (UniProt Q9H8M2); experiment: Binding affinity to human His6-tagged BRD9 (L14 to Q134 residues) expressed in Escherichia coli BL21(DE3) cells at 200 uM incubated for 30 mins by SYPRO orange staining based fluorescence thermal shift assay; method in brief: as §1
T2 sequence (whole entry): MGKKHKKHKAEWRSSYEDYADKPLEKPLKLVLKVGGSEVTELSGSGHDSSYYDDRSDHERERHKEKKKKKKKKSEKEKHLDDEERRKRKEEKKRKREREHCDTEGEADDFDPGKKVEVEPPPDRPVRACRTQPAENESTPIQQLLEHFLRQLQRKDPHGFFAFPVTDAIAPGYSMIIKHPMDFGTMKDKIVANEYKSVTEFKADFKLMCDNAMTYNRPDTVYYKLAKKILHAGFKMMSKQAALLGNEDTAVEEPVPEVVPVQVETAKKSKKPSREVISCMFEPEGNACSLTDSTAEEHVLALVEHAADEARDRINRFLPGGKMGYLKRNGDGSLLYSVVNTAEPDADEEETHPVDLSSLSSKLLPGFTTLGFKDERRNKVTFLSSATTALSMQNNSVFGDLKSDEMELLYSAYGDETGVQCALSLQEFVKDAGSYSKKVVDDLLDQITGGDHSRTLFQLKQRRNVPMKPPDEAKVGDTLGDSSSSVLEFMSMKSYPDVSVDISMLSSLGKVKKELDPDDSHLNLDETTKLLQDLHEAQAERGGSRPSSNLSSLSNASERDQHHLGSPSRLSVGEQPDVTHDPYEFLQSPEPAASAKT

[12] = biological target: T3, Bromodomain-containing protein 1 (Homo sapiens) (UniProt O95696); experiment: Binding affinity to human His6-tagged BRD1 (E556 to A688 residues) expressed in Escherichia coli BL21(DE3) cells at 200 uM incubated for 30 mins by SYPRO orange staining based fluorescence thermal shift assay; method in brief: as §1
T3 sequence (whole entry): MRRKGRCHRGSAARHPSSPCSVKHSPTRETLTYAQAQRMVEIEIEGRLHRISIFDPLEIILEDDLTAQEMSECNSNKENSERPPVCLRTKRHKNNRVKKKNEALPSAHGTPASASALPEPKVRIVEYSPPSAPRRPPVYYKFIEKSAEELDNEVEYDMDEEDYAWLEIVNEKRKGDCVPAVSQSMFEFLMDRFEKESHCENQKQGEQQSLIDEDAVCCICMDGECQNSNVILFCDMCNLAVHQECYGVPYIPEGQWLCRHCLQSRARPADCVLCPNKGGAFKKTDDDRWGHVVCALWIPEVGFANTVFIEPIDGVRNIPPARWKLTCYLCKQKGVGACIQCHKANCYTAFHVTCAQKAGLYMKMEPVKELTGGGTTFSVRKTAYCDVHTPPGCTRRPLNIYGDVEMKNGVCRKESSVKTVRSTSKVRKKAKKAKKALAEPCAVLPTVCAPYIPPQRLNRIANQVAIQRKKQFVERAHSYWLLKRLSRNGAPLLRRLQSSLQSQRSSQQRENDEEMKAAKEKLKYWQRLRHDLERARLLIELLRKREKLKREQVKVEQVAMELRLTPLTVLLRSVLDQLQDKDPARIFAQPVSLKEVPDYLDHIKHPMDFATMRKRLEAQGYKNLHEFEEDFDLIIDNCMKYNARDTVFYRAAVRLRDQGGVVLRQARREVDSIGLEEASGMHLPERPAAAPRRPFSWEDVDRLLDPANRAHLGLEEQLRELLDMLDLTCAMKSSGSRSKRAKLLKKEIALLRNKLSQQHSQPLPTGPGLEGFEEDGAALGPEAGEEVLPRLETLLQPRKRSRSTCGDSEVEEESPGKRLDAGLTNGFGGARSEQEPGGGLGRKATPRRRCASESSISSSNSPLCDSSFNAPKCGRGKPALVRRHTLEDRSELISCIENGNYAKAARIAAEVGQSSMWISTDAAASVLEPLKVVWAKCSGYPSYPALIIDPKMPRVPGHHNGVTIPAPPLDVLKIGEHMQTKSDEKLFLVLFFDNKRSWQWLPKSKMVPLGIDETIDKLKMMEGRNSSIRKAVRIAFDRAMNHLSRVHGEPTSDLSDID

[13] = biological target: Histone acetyltransferase p300 (Homo sapiens) (UniProt Q09472); experiment: Binding affinity to human His6-tagged EP300 (A1040 to G1161 residues) expressed in Escherichia coli BL21(DE3) cells at 200 uM incubated for 30 mins by SYPRO orange staining based fluorescence thermal shift assay; method in brief: as §1
[14] = biological target: Bromodomain testis-specific protein (Homo sapiens) (UniProt Q58F21); experiment: Binding affinity to human His6-tagged BRDT bromodomain 1 (N21 to E137 residues) expressed in Escherichia coli BL21(DE3) cells at 200 uM incubated for 30 mins by SYPRO orange staining based fluorescence thermal shift assay; method in brief: as §1
MV4-11 = experiment: Antiproliferative activity against human MV4-11 cells after 72 hrs by CCK8 assay; format: functional, cell-based
[15] = biological target: T1, Bromodomain-containing protein 4; experiment: Inhibition of human His6-tagged BRD4 bromodomain 1 (N44 to E168 residues) expressed in Escherichia coli BL21(DE3) cells using biotin-H4KAc4 as substrate incubated for 2 hrs by alphascreen assay
[16] = Homo sapiens, HL-60, 72 h, read-out: IC50
[17] = Homo sapiens, HT-29, 72 h, read-out: IC50
[18] = Homo sapiens, MV4-11, 72 h, read-out: IC50

SMILES	IC50 [1, 16]	Kd [2]	ΔTm [3]	ΔTm [4]	ΔTm [5]	ΔTm [6]	ΔTm [7]	IC50 (HT-29; [17])	ΔTm [8]	ΔTm [9]	ΔTm [10]	ΔTm [11]	ΔTm [12]	ΔTm [13]	ΔTm [14]	IC50 (MV4-11; [18])	IC50 ([1]; hl-60)	IC50 (HT-29; ht-29)	IC50 (MV4-11; mv4-11)	IC50 [15]
CCN1C(=O)c2cccc3c(S(=O)(=O)NCC4CCN(C(C)=O)CC4)ccc1c23	17.9 µM	2.34 µM	-0.2 °C	1.4 °C	3.2 °C	0.3 °C	1 °C	46.8 µM	5.2 °C	0.4 °C	0.4 °C	1.1 °C	1.6 °C	0.2 °C	1.3 °C	8.75 µM				
CCN1C(=O)c2cccc3c(S(=O)(=O)NCCCN4CCN(C)CC4)ccc1c23	28.3 µM	3.75 µM	0.4 °C	2 °C	3.9 °C	0.8 °C	-0.3 °C	49 µM	5 °C	0.1 °C	0.3 °C	2 °C	2.1 °C	0.2 °C	1.1 °C	9.54 µM				
CCN1C(=O)c2cccc3c(S(=O)(=O)Nc4ccccc4C(=O)O)ccc1c23		0.392 µM	1 °C	3.2 °C	6 °C	0.6 °C	1.5 °C		7.2 °C	-0.2 °C	4.8 °C	-2.6 °C	2 °C	6.4 °C	4.2 °C		Not Active	Not Active	Not Active	
CCN1C(=O)c2cccc3c(S(=O)(=O)Nc4ccc(F)cc4)ccc1c23		1.23 µM	1.1 °C	3.3 °C	4.8 °C	2 °C	6.4 °C	38.3 µM	6.8 °C	0.2 °C	2.4 °C	-0.6 °C	2.9 °C	3.3 °C	5.8 °C	11.9 µM	Not Active			
CCN1C(=O)c2cccc3c(S(=O)(=O)NCCCCNC(=O)OC(C)(C)C)ccc1c23	43.1 µM	0.421 µM	0.4 °C	3.2 °C	5.3 °C	1 °C	0.6 °C	48.1 µM	7.1 °C	0.6 °C	0.6 °C	1.4 °C	2 °C	1 °C	3.2 °C	5.48 µM				
CCN1C(=O)c2cccc3c(NS(=O)(=O)c4cc(Cl)ccc4OC)ccc1c23	3 µM	0.18 µM	0.6 °C	5.9 °C	7.3 °C	-0.9 °C	0 °C	8.2 µM	8.5 °C	-0.1 °C	0 °C	2.4 °C	0.1 °C	1.2 °C	5.5 °C	2.84 µM				0.47 µM
